Data reported in ChEMBL document CHEMBL4007470, “Discovery of a 2'-fluoro-2'-C-methyl C-nucleotide HCV polymerase inhibitor and a phosphoramidate prodrug with favorable properties” (Bioorg Med Chem Lett, 2017).
Values after ≈ are worked out from the molar mass of the structure shown.

Assays:
[1] = Inhibition of human DNA polymerase-alpha
[2] = Prodrug activation in Syrian golden hamster liver assessed as triphosphate metabolite formation at 5 mg equivalents/kg, po after 1 hr by LC-MS/MS analysis; assay type: ADME, organism-based, Mesocricetus auratus; details: in vivo
Procedure, shortened: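 Golden Syrian hamsters (groups of 12) dosed orally at 5 mg-eq/kg in EtOH/PEG400/water buffered with 50 mM pH 4 citrate. Livers harvested under isoflurane at 1 h and extracted in cold KOH/EDTA/70% MeOH with Cl-ATP. Triphosphate measured by LC/MS/MS, with endogenous ATP checked for sample stability.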

[3] = Fraction absorbed in Beagle dog at 5 mg/kg, po; assay type: ADME, organism-based, Canis lupus familiaris; details: in vivo, read-out: Fabs
Procedure, shortened: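 Male beagle dogs dosed orally at 5 mg/kg. Fraction absorbed determined by portal vein sampling.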

[4] = Permeability of the compound from apical to basolateral side in human Caco2 cells at 10 uM; assay type: ADME, cell-based, Caco-2; details: Caco-2, read-out: permeability
Procedure, shortened: (§1)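 Caco-2 permeability at 10 μM compound, measured in apical-to-basolateral and basolateral-to-apical directions.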

[5] = Permeability of the compound from basolateral to apical side in human Caco2 cells at 10 uM; assay type: ADME, cell-based, Caco-2; details: Caco-2, read-out: permeability; procedure, shortened: as §1
Plasma = test: Stability in rat plasma at 2 uM up to 4 hrs by LC-MS/MS analysis; assay type: ADME, cell-free
Procedure, shortened: (§2)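 Compound at 2 μM incubated in plasma at 37 °C for up to 4 h. Aliquots quenched with 9 volumes of acetonitrile containing internal standard, then centrifuged. Supernatant analysed by LC-MS/MS.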

[6] = Solubility of the compound in pH 7.4 solution; assay type: physicochemical
Procedure, shortened: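 Solubility measured at pH 7.4 using amorphous material.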

[7] = Prodrug activation in human HuH7 cells infected with HCV genotype 1b assessed as ((2R,3R,4R,5S)-5-(4-aminopyrrolo[1,2-f][1,2,4]triazin-7-yl)-4-fluoro-3-hydroxy-4-methyltetrahydrofuran-2-yl)methyl tetrahydrogen monophosphate level at 10 uM after 2 to 24 hrs by LC-MS/MS analysis; assay type: cell-based; details: huh-7, 10 µM
Hepatitis C virus [8] = test: Antiviral activity against HCV genotype 1b infected in human HuH7 cells by luciferase reporter gene assay; assay type: functional, cell-based, Hepacivirus hominis; details: Hepatitis C virus, genotype 1b, Huh-7
Procedure, shortened: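 Luciferase-reporter genotype 1b subgenomic replicon in Huh-7 cells; EC50 is concentration giving 50% inhibition. Values are averages of at least three repeats.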

[9] = Prodrug activation in human HuH7 cells infected with HCV genotype 1b assessed as ((2R,3R,4R,5S)-5-(4-aminopyrrolo[1,2-f][1,2,4]triazin-7-yl)-4-fluoro-3-hydroxy-4-methyltetrahydrofuran-2-yl)methyl tetrahydrogen diphosphate level at 10 uM after 2 to 24 hrs by LC-MS/MS analysis; assay type: cell-based; details: huh-7, 10 µM
[10] = Prodrug activation in human HuH7 cells infected with HCV genotype 1b assessed as ((2R,3R,4R,5S)-5-(4-aminopyrrolo[1,2-f][1,2,4]triazin-7-yl)-4-fluoro-3-hydroxy-4-methyltetrahydrofuran-2-yl)methyl tetrahydrogen triphosphate level per million cells at 10 uM after 2 to 24 hrs by LC-MS/MS analysis; assay type: cell-based; details: huh-7, 10 µM
Procedure, shortened: (§3)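 HCV genotype 1b replicon Huh-7 cells (DMEM with glutaMAX, 10% heat-inactivated FBS, penicillin-streptomycin, G418) grown to confluency (0.88×10^6 cells/well), exposed continuously to prodrug at 10 μM for up to 24 h; washed in ice-cold saline, extracted into 70% methanol overnight, dried, resuspended in 1 mM ammonium phosphate pH 8.5; triphosphate quantified by LC-MS/MS; LLOQ 0.137 pmol/million cells; duplicate wells, single experiment.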

Huh-7 = test: Cytotoxicity against human HuH7 cells; assay type: cell-based
[11] = Half life in human plasma at 2 uM by LC-MS/MS analysis; assay type: ADME, cell-free; procedure, shortened: as §2
[12] = Half life in hamster intestinal S9 fractions at 2 uM by LC-MS/MS analysis; assay type: ADME, Intestine; details: cricetinae, intestinal S9 fractions
[13] = Hepatic extraction in human liver S9 fractions at 2 uM by LC-MS/MS analysis; assay type: ADME; details: liver S9 fractions, read-out: ERH
Procedure, shortened: (§4)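 Compound at 2 μM incubated with S9 fractions at 37 °C for 90 min with NADPH and UDPGA. Quenched with aqueous acetonitrile/methanol containing internal standard and analysed by LC-MS/MS. Half-life from an exponential fit assuming first-order kinetics. Hepatic extraction predicted from half-life using the well-stirred model.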

Hepatitis C virus [14] = test: Antiviral activity against HCV genotype 1a infected in human HuH7 cells by luciferase reporter gene assay; assay type: functional, cell-based, Hepacivirus hominis, subtype 1a; details: Hepatitis C virus, subtype 1a, Huh-7
[15] = Half life in hamster plasma at 2 uM by LC-MS/MS analysis; assay type: ADME, cell-free; details: cricetinae; procedure, shortened: as §2
[16] = Prodrug activation in human HuH7 cells infected with HCV genotype 1b assessed as ((2R,3R,4R,5S)-5-(4-aminoimidazo[1,2-f][1,2,4]triazin-7-yl)-4-fluoro-3-hydroxy-4-methyltetrahydrofuran-2-yl)methyl tetrahydrogen triphosphate level per million cells at 10 uM after 2 hrs by LC-MS/MS analysis; assay type: cell-based; details: huh-7, 2 h; procedure, shortened: as §3
[17] = Half life in human intestinal S9 fractions at 2 uM by LC-MS/MS analysis; assay type: ADME, Intestine; procedure, shortened: as §4
[18] = Prodrug activation in human HuH7 cells infected with HCV genotype 1b assessed as ((2R,3R,4R,5S)-5-(4-aminoimidazo[1,2-f][1,2,4]triazin-7-yl)-4-fluoro-3-hydroxy-4-methyltetrahydrofuran-2-yl)methyl tetrahydrogen triphosphate level per million cells at 10 uM after 24 hrs by LC-MS/MS analysis; assay type: cell-based; details: huh-7, 24 h; procedure, shortened: as §3
[19] = Prodrug activation in human HuH7 cells infected with HCV genotype 1b assessed as ((2R,3R,4R,5S)-5-(4-aminoimidazo[1,2-f][1,2,4]triazin-7-yl)-4-fluoro-3-hydroxy-4-methyltetrahydrofuran-2-yl)methyl tetrahydrogen triphosphate level per million cells at 10 uM after 6 hrs by LC-MS/MS analysis; assay type: cell-based; details: huh-7, 6 h; procedure, shortened: as §3
[20] = Hepatic extraction in hamster liver S9 fractions at 2 uM by LC-MS/MS analysis; assay type: ADME; details: cricetinae, liver S9 fractions; read-out: ERH; procedure, shortened: as §4
Hepatitis C virus [21] = test: Antiviral activity against HCV genotype 4a infected in human HuH7 cells by luciferase reporter gene assay; assay type: functional, cell-based, Hepacivirus hominis; details: Hepatitis C virus, genotype 4a, Huh-7
[22] = system: RNA-directed RNA polymerase (Hepacivirus hominis), O39930 [UNDEFINED MUTATION]; test: Inhibition of HCV genotype 1b wild-type NS5B RNA dependent RNA polymerase S282T mutant relative to control; details: Hepatitis C virus subtype 1b
[23] = Activity at human mitochondrial RNA polymerase assessed as incorporation rate relative to ATP; assay type: ADME
[24] = Inhibition of human DNA polymerase-gamma
[25] = Inhibition of HCV genotype 1b wild-type NS5B RNA dependent RNA polymerase; parameters: species or system Hepatitis C virus subtype 1b
DNA polymerase beta = DNA polymerase beta (Homo sapiens, UniProt P06746); test: Inhibition of human DNA polymerase-beta
[26] = Inhibition of human RNA polymerase-2

Question: Which IC50 [1] does the source give for `C[C@@]1(CO)[C@H](O)CC[C@@]2(C)[C@H]1CC[C@H]1C[C@@H]3C[C@@]12CC[C@]3(O)CO` [APHIDICOLIN] here?
Answer: The IC50 was 7.3 µM.

Question: Which results are given for `CC(C)OC(=O)[C@H](C)N[P@@](=O)(O)OC[C@H]1O[C@@](C#N)(c2ccc3c(N)ncnn23)[C@](C)(O)[C@@H]1O`?
Answer: liver triphosphate concentration [2]: 0.53 µM; Fa [3]: 10%; Papp A→B at 10 µM [4]: 0.2 ×10⁻⁶ cm/s; Papp B→A at 10 µM [5]: 8.9 ×10⁻⁶ cm/s; Stability (Plasma): Unstable; solubility [6]: 306 µg/mL (≈ 614 µM)

Question: For `CCOC(=O)[C@H](C)NP(=O)(OC[C@H]1O[C@@H](c2ccc3c(N)ncnn23)[C@](C)(F)[C@@H]1O)Oc1ccccc1` (some centres not stated), which Drug metabolism [7] is on record?
Answer: The Drug metabolism was “Metabolite_Detected”.

Question: And the EC50 (Hepatitis C virus [8])?
Answer: The EC50 was > 89 µM.

Question: And the Drug metabolism [9]?
Answer: Its Drug metabolism is “Metabolite_Notdetected”.

Question: What about the Drug metabolism [10] of the same molecule?
Answer: The Drug metabolism was < 0.137 pmol.

Question: With `CCOC(=O)[C@H](C)NP(=O)(OC[C@H]1O[C@@H](c2cnc3c(N)ncnn23)[C@](C)(F)[C@@H]1O)Oc1ccccc1` (some centres not stated) as the molecule, how does the Activity (Huh-7) read?
Answer: The Activity was “Non-Toxic”.

Question: What about the half-life at 2 µM [11] of the same molecule?
Answer: Its half-life at 2 µM is 7.57 h.

Question: What about the half-life at 2 µM [12] of the same molecule?
Answer: Its half-life at 2 µM is 0.4 h.

Question: And the EC50 (Hepatitis C virus [8])?
Answer: The EC50 was 0.58 to 0.59 µM.

Question: And the hepatic extraction ratio at 2 µM [13]?
Answer: Its hepatic extraction ratio at 2 µM is 0.83.

Question: And the EC50 (Hepatitis C virus [14])?
Answer: Its EC50 is 0.37 µM.

Question: And the half-life at 2 µM [15]?
Answer: Its half-life at 2 µM is > 13.2 h.

Question: And the Drug metabolism [16]?
Answer: The Drug metabolism was 2.4 pmol.

Question: And the half-life at 2 µM [17]?
Answer: Its half-life at 2 µM is 2.23 h.

Question: And the Drug metabolism [18]?
Answer: Its Drug metabolism is 20.5 pmol.

Question: What about the Drug metabolism [19] of the same molecule?
Answer: Its Drug metabolism is 13 pmol.

Question: And the hepatic extraction ratio at 2 µM [20]?
Answer: Its hepatic extraction ratio at 2 µM is 0.76.

Question: What about the EC50 (Hepatitis C virus [21]) of the same molecule?
Answer: The EC50 was 0.1 µM.

Question: For `C[C@@]1(F)[C@H](O)[C@@H](COP(=O)(O)OP(=O)(O)OP(=O)(O)O)O[C@H]1c1cnc2c(N)ncnn12`, which fold change (FC) [22] is on record?
Answer: The fold change (FC) was 5.9.

Question: What about the Activity [23] of the same molecule?
Answer: The Activity was 0.04%.

Question: What about the IC50 [24] of the same molecule?
Answer: The IC50 was > 200 µM.

Question: What about the EC50 (Hepatitis C virus [8]) of the same molecule?
Answer: The EC50 was > 89 µM.

Question: What about the IC50 [25] of the same molecule?
Answer: The IC50 was 0.15 µM.

Question: And the IC50 [1]?
Answer: Its IC50 is > 200 µM.

Question: What about the IC50 (DNA polymerase beta) of the same molecule?
Answer: The IC50 was > 200 µM.

Question: What about the IC50 [26] of the same molecule?
Answer: Its IC50 is > 200 µM.
